Columns and labels:
[1] = test system: Human immunodeficiency virus 1; experiment: Antiviral activity against HIV-1 harboring F227L/V106A double mutant infected in human MT4 cells assessed as inhibition of virus induced cytotoxicity incubated for 5 days by spectrophometry based MTT assay; format: functional, organism-based; details: Human immunodeficiency virus 1, MT4, 120 h
Procedure, shortened: (§1)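 MT-4 cells (from Dr. N. Yamamoto, Yamaguchi University) infected with single-mutant (L100I, K103N, Y181C, Y188L, E138K) or double-mutant (F227L/V106A; RES056 = K103N/Y181C) HIV-1 strains. Protection against virus-induced cytotoxicity was read by the MTT method. EC50 is the concentration giving 50% protection of the cell cultures.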

[2] = test system: Human immunodeficiency virus 1; experiment: Antiviral activity against HIV-1 harboring L100I mutant infected in human MT4 cells assessed as inhibition of virus induced cytotoxicity incubated for 5 days by spectrophometry based MTT assay; format: functional, organism-based; details: Human immunodeficiency virus 1, MT4, 120 h; procedure, shortened: as §1
[3] = test system: Human immunodeficiency virus 1; experiment: Antiviral activity against HIV-1 harboring RES056 mutant infected in human MT4 cells assessed as inhibition of virus induced cytotoxicity incubated for 5 days by spectrophometry based MTT assay; format: functional, organism-based; details: Human immunodeficiency virus 1, MT4, 120 h; procedure, shortened: as §1
[4] = test system: Human immunodeficiency virus 1; experiment: Antiviral activity against HIV-1 harboring K103N mutant infected in human MT4 cells assessed as inhibition of virus induced cytotoxicity incubated for 5 days by spectrophometry based MTT assay; format: functional, organism-based; details: Human immunodeficiency virus 1, MT4, 120 h; procedure, shortened: as §1
[5] = test system: Human immunodeficiency virus 2; experiment: Antiviral activity against HIV-2 ROD infected in human MT4 cells incubated for 5 days by spectrophotometry based MTT assay; format: functional, organism-based; details: Human immunodeficiency virus 2, ROD, MT4, 120 h
Procedure, shortened: (§2)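 MTT protection assay in MT-4 cells infected with HIV-1 IIIB or HIV-2 ROD. EC50 is the compound concentration giving 50% protection of the cultures against virus-induced cytotoxicity.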

[6] = Selectivity index, ratio of CC50 for cytotoxicity against human MT4 cells to EC50 for antiviral activity against wild-type HIV-1 IIIB infected in human MT4 cells; format: toxicity, cell-based; details: read-out: Ratio CC50/EC50
Procedure, shortened: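 Selectivity index is calculated as CC50 (mock-infected MT-4, MTT) divided by EC50 (HIV-1 IIIB protection of MT-4, MTT).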

[7] = test system: Human immunodeficiency virus 1; experiment: Antiviral activity against HIV-1 harboring E138K mutant infected in human MT4 cells assessed as inhibition of virus induced cytotoxicity incubated for 5 days by spectrophometry based MTT assay; format: functional, organism-based; details: Human immunodeficiency virus 1, MT4, 120 h; procedure, shortened: as §1
[8] = test system: Human immunodeficiency virus 1; experiment: Antiviral activity against HIV-1 harboring Y188L mutant infected in human MT4 cells assessed as inhibition of virus induced cytotoxicity incubated for 5 days by spectrophometry based MTT assay; format: functional, organism-based; details: Human immunodeficiency virus 1, MT4, 120 h; procedure, shortened: as §1
[9] = test system: Human immunodeficiency virus 1; experiment: Antiviral activity against HIV-1 harboring Y181C mutant infected in human MT4 cells assessed as inhibition of virus induced cytotoxicity incubated for 5 days by spectrophometry based MTT assay; format: functional, organism-based; details: Human immunodeficiency virus 1, MT4, 120 h; procedure, shortened: as §1
[10] = Cytotoxicity against human MT4 cells assessed as reduction in cell viability incubated for 5 days by MTT assay; format: toxicity, cell-based; details: time 5 day
Procedure, shortened: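 Mock-infected MT-4 cultures were read by MTT for cell viability. CC50 is the concentration that reduces viability by 50%.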

[11] = test system: Human immunodeficiency virus 1; experiment: Antiviral activity against wild-type HIV-1 IIIB infected in human MT4 cells incubated for 5 days by spectrophometry based MTT assay; format: functional, organism-based; details: Human immunodeficiency virus 1, IIIB, MT4, 120 h; procedure, shortened: as §2
[12] = biological target: Human immunodeficiency virus type 1 reverse transcriptase (Human immunodeficiency virus 1) (UniProt Q72547); experiment: Inhibition of recombinant HIV-1 reverse transcriptase at 0.66 mM incubated for 1 hr by ELISA relative to control
Procedure, shortened: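 Each library compound was tested directly as the crude click mixture (diluted in DMSO to 2 mM per well) against HIV-1 RT at 0.66 mM, using an ELISA-based RT kit following the kit protocol. Blank controls held DMSO, TBTA, CuSO4·5H2O and sodium ascorbate. Inhibition is expressed as a percentage.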

Structure (SMILES)	EC50 [1]	EC50 [2]	EC50 [3]	EC50 [4]	EC50 [5]	selectivity ratio [6]	EC50 [7]	EC50 [8]	EC50 [9]	CC50 at 120 h [10]	EC50 [11]	inhibition [12]
Cc1cc(C)cc(S(=O)(=O)c2c(C(=O)NCc3cn(CSc4ccccc4)nn3)[nH]c3ccc(Cl)cc23)c1	810 nM	150 nM	> 221000 nM	240 nM	> 221000 nM	> 5510	180 nM	15800 nM	670 nM	> 221000 nM	40 nM	> 85%
Cc1cc(C)cc(S(=O)(=O)c2c(C(=O)NCc3cn(Cc4cccc([N+](=O)[O-])c4)nn3)[nH]c3ccc(Cl)cc23)c1	9410 nM	1900 nM	> 216000 nM	2840 nM	> 216000 nM	> 939	1300 nM	152000 nM	3040 nM	> 216000 nM	230 nM	> 85%
Cc1cc(C)cc(S(=O)(=O)c2c(C(=O)NCc3cn(Cc4ccccc4[N+](=O)[O-])nn3)[nH]c3ccc(Cl)cc23)c1	1560 nM	150 nM	> 194000 nM	510 nM	> 216000 nM	> 9120	150 nM	20800 nM	290 nM	> 216000 nM	24 nM	> 85%
Cc1cc(C)cc(S(=O)(=O)c2c(C(=O)NCc3cn(CC(=O)Nc4ccc(F)cc4)nn3)[nH]c3ccc(Cl)cc23)c1	5090 nM	530 nM	> 16200 nM	2780 nM	> 16200 nM	188	560 nM	14100 nM	1070 nM	16200 nM	87 nM	> 85%
Cc1cc(C)cc(S(=O)(=O)c2c(C(=O)NCc3cn(Cc4cccc(C#N)c4)nn3)[nH]c3ccc(Cl)cc23)c1	2960 nM	340 nM	> 166000 nM	1240 nM	> 166000 nM	2680	350 nM	> 35300 nM	1100 nM	166000 nM	62 nM	> 85%

Source: ChEMBL document CHEMBL6134765, “Rapid identification of novel indolylarylsulfone derivatives as potent HIV-1 NNRTIs via miniaturized CuAAC click-chemistry-based combinatorial libraries” (RSC Med Chem, 2025)
